ChEMBL document CHEMBL2346608, “New annelated thieno[2,3-e][1,2,3]triazolo[1,5-a]pyrimidines, with potent anticancer activity, designed through VLAK protocol” (2013)

How the values were obtained:
Assay type in all cases: functional
SK-MEL-5 = assay: Antiproliferative activity against human SK-MEL-5 cells after 48 hrs by sulforhodamine B assay; details: SK-MEL-5, 48 h
Procedure, shortened: (§1)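 Cells grown in RPMI 1640 with 5% FBS and 2 mM L-glutamine, plated at 5000–40,000 cells/well and preincubated 24 h at 37 °C, 5% CO2. Five drug concentrations (10-fold or ½-log dilutions from DMSO stocks) applied for 48 h. TCA-fixed (final 10% adherent, 16% suspension), SRB-stained, A515 read. Growth versus time-zero and control wells gave GI50, TGI, LC50.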

OVCAR-3 = assay: Antiproliferative activity against human OVCAR3 cells after 48 hrs by sulforhodamine B assay; details: OVCAR-3, 48 h; procedure, shortened: as §1
[1] = Antiproliferative activity against human HCC2998 cells after 48 hrs by sulforhodamine B assay; details: HCC 2998, 48 h; procedure, shortened: as §1
CAKI-1 = assay: Antiproliferative activity against human CAKI-1 cells after 48 hrs by sulforhodamine B assay; details: CAKI-1, 48 h; procedure, shortened: as §1
UACC-257 = assay: Antiproliferative activity against human UACC257 cells after 48 hrs by sulforhodamine B assay; details: UACC-257, 48 h
Procedure, shortened: (§2)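 Cells in RPMI 1640 with 5% FBS and 2 mM L-glutamine were seeded at 5000–40,000/well according to doubling time and preincubated 24 h at 37 °C in 5% CO2. Time-zero plates were TCA-fixed when drug was added. Five 10-fold or ½-log dilutions from DMSO stocks were added for 48 h. After SRB staining, A515 was read and GI50 derived from [(Ti−Tz)/(C−Tz)]×100 = 50.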

HOP-92 = assay: Antiproliferative activity against human HOP92 cells after 48 hrs by sulforhodamine B assay; details: HOP-92, 48 h; procedure, shortened: as §1
OVCAR-5 = assay: Antiproliferative activity against human OVCAR5 cells after 48 hrs by sulforhodamine B assay; details: OVCAR-5, 48 h; procedure, shortened: as §1
LOX IMVI = assay: Antiproliferative activity against human LOXIMVI cells after 48 hrs by sulforhodamine B assay; procedure, shortened: as §1
KM12 = assay: Antiproliferative activity against human KM12 cells after 48 hrs by sulforhodamine B assay; details: KM12, 48 h; procedure, shortened: as §1
786-0 = assay: Antiproliferative activity against human 786-0 cells after 48 hrs by sulforhodamine B assay; details: 786-0, 48 h; procedure, shortened: as §1
SK-OV-3 = assay: Antiproliferative activity against human SKOV3 cells after 48 hrs by sulforhodamine B assay; details: SK-OV-3, 48 h; procedure, shortened: as §1
PC-3 = assay: Antiproliferative activity against human PC3 cells after 48 hrs by sulforhodamine B assay; details: PC-3, 48 h; procedure, shortened: as §1
NCI-H226 = assay: Antiproliferative activity against human NCI-H226 cells after 48 hrs by sulforhodamine B assay; details: NCI-H226, 48 h; procedure, shortened: as §1
UACC-62 = assay: Antiproliferative activity against human UACC62 cells after 48 hrs by sulforhodamine B assay; details: UACC-62, 48 h; procedure, shortened: as §2
NCI/ADR-RES = assay: Antiproliferative activity against human NCI/ADR-RES cells after 48 hrs by sulforhodamine B assay; procedure, shortened: as §1
M14 = assay: Antiproliferative activity against human M14 cells after 48 hrs by sulforhodamine B assay; details: M14, 48 h; procedure, shortened: as §1
HL-60 = assay: Antiproliferative activity against human HL60 (TB) cells after 48 hrs by sulforhodamine B assay; details: HL-60, 48 h
Procedure, shortened: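 NCI 60-cell panel protocol: cells in RPMI 1640 with 5% FBS and 2 mM L-glutamine, plated 24 h at 37 °C/5% CO2 before dosing. Compounds dissolved in DMSO and tested at five concentrations (10-fold or ½ log serial dilutions) for 48 h. Suspension cells fixed with 80% TCA (final 16%), SRB stained, absorbance at 515 nm. GI50 derived from time-zero-corrected growth.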

SK-MEL-28 = assay: Antiproliferative activity against human SK-MEL-28 cells after 48 hrs by sulforhodamine B assay; details: SK-MEL-28, 48 h; procedure, shortened: as §1
A549 = assay: Antiproliferative activity against human A549 cells after 48 hrs by sulforhodamine B assay; details: A549, 48 h; procedure, shortened: as §1
MDA-MB-435 = assay: Antiproliferative activity against human MDA-MB-435 cells after 48 hrs by sulforhodamine B assay; details: MDA-MB-435, 48 h; procedure, shortened: as §1
SF-268 = assay: Antiproliferative activity against human SF268 cells after 48 hrs by sulforhodamine B assay; details: SF-268, 48 h; procedure, shortened: as §1
[2] = Antiproliferative activity against human Hs 578T cells after 48 hrs by sulforhodamine B assay; procedure, shortened: as §1
SW-620 = assay: Antiproliferative activity against human SW620 cells after 48 hrs by sulforhodamine B assay; details: SW-620, 48 h; procedure, shortened: as §2
OVCAR-8 = assay: Antiproliferative activity against human OVCAR8 cells after 48 hrs by sulforhodamine B assay; details: OVCAR-8, 48 h; procedure, shortened: as §1
SN12C = assay: Antiproliferative activity against human SN12C cells after 48 hrs by sulforhodamine B assay; procedure, shortened: as §1
NCI-H23 = assay: Antiproliferative activity against human NCI-H23 cells after 48 hrs by sulforhodamine B assay; details: NCI-H23, 48 h; procedure, shortened: as §1
SF-539 = assay: Antiproliferative activity against human SF539 cells after 48 hrs by sulforhodamine B assay; details: SF-539, 48 h; procedure, shortened: as §1
[3] = read-out: pLC50 (the source's name) (converted)

For `O=C(CCCn1c(=O)c2sc3ccccc3c2n2nnc(-c3ccccc3)c12)NCCc1c[nH]cn1`, the GI50 (SK-MEL-5) was 1.91 µM, the LC50 (SK-MEL-5) was 8.91 µM and the TGI (SK-MEL-5; read-out: pTGI (converted)) was 4.07 µM. It also gave a GI50 (OVCAR-3) of 1.51 µM, an LC50 (OVCAR-3) of 6.61 µM and a TGI (OVCAR-3; read-out: pTGI (converted)) of 3.16 µM. For the same compound, the GI50 [1] was 1.78 µM, the LC50 [1] was 9.77 µM and the TGI ([1]; read-out: pTGI (converted)) was 4.17 µM. It also gave a GI50 (CAKI-1) of 0.182 µM, a CC50 (CAKI-1; [3]) of 4.47 µM and a TGI (CAKI-1; read-out: pTGI (converted)) of 1.7 µM. It also gave a GI50 (UACC-257) of 2.04 µM, an LC50 (UACC-257) greater than 100 µM and a TGI (UACC-257; read-out: pTGI (converted)) of 4.57 µM. For the same compound, the GI50 (HOP-92) was 1.86 µM, the CC50 (HOP-92; [3]) was greater than 100 µM and the GI50 (OVCAR-5) was 1.2 µM. It also gave a TGI (OVCAR-5; read-out: pTGI (converted)) of 2.75 µM, a GI50 (LOX IMVI) of 1.58 µM and a CC50 (LOX IMVI; [3]) of 5.37 µM. For the same compound, the TGI (LOX IMVI; read-out: pTGI (converted)) was 2.95 µM, the GI50 (KM12) was 1.15 µM and the TGI (KM12; read-out: pTGI (converted)) was 2.82 µM. It also gave a GI50 (786-0) of 1.58 µM, a TGI (786-0; read-out: pTGI (converted)) of 3.55 µM and a GI50 (SK-OV-3) of 3.47 µM. For the same compound, the LC50 (SK-OV-3) was 66.1 µM, the TGI (SK-OV-3; read-out: pTGI (converted)) was 15.5 µM and the LC50 (PC-3) was greater than 100 µM. It also gave a TGI (PC-3; read-out: pTGI (converted)) greater than 100 µM, a GI50 (NCI-H226) of 18.6 µM and an LC50 (NCI-H226) of 75.9 µM. It also gave a TGI (NCI-H226; read-out: pTGI (converted)) of 38 µM, a GI50 (UACC-62) of 1.91 µM and an LC50 (concentration killing 50% of cells) (UACC-62) of 6.61 µM. For the same compound, the TGI (UACC-62; read-out: pTGI (converted)) was 3.55 µM, the GI50 (NCI/ADR-RES) was 3.24 µM and the LC50 (NCI/ADR-RES) was greater than 100 µM. It also gave a TGI (NCI/ADR-RES; read-out: pTGI (converted)) greater than 100 µM, a GI50 (M14) of 1.7 µM and a TGI (M14; read-out: pTGI (converted)) of 3.8 µM. It also gave a GI50 (HL-60) of 1.41 µM, a CC50 (HL-60; [3]) greater than 100 µM and a TGI (HL-60; read-out: pTGI (converted)) of 6.31 µM. The GI50 (SK-MEL-28) was 1.74 µM, the LC50 (SK-MEL-28) was 5.89 µM and the TGI (SK-MEL-28; read-out: pTGI (converted)) was 3.24 µM. It also gave a GI50 (A549) of 2.09 µM, a TGI (A549; read-out: pTGI (converted)) of 4.57 µM and a GI50 (MDA-MB-435) of 1.48 µM. For the same compound, the LC50 (MDA-MB-435) was 6.31 µM, the TGI (MDA-MB-435; read-out: pTGI (converted)) was 3.09 µM and the GI50 (SF-268) was 1.78 µM. It also gave an LC50 (SF-268) of 7.76 µM, a TGI (SF-268; read-out: pTGI (converted)) of 3.72 µM and a GI50 [2] of 1.74 µM. For the same compound, the TGI ([2]; read-out: pTGI (converted)) was 4.07 µM, the GI50 (SW-620) was 0.407 µM and the GI50 (OVCAR-8) was 0.324 µM. For the same compound, the LC50 (OVCAR-8) was greater than 100 µM, the TGI (OVCAR-8; read-out: pTGI (converted)) was 2.82 µM and the GI50 (SN12C) was 0.269 µM. It also gave an LC50 (SN12C) of 5.13 µM, a TGI (SN12C; read-out: pTGI (converted)) of 1.86 µM and a GI50 (NCI-H23) of 2.95 µM. For the same compound, the LC50 (NCI-H23) was greater than 100 µM, the TGI (NCI-H23; read-out: pTGI (converted)) was 11.7 µM and the GI50 (SF-539) was 0.661 µM. The LC50 (SF-539) was 5.75 µM and the TGI (SF-539; read-out: pTGI (converted)) was 2.19 µM.
